ChEMBL document CHEMBL1147601, “Synthesis, biodistribution and micro-PET imaging of radiolabeled antimitotic agent T138067 analogues” (Bioorg Med Chem Lett, 2004)

Legend:
[1] = test system: Mus musculus; assay: In vivo biodistribution of compound in lungs of MDA-MB-435 implanted athymic mice at 30 min post iv injection; format: ADME, organism-based, Lung; conditions: 0.5 h
How it was run: (§1)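 Tumor-bearing athymic mice 8 weeks after xenograft implantation; tail-vein iv dose of 1–3 mCi [11C]-labeled tracer (subpharmacologic) in conscious restrained animals. Killed by decapitation under halothane at 30 min. Tissues excised and weighed, decay-corrected radioactivity gamma-counted, expressed as % injected dose/g. Tumor/blood and tumor/muscle ratios taken from these values. Mean ± SD, n=3 mice.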

[2] = test system: Mus musculus; assay: In vivo biodistribution of compound in muscle of MDA-MB-435 implanted athymic mice at 30 min post iv injection; format: ADME, organism-based, Muscle tissue; conditions: 0.5 h; how it was run: as §1
[3] = test system: Mus musculus; assay: In vivo biodistribution of compound in spleen of MDA-MB-435 implanted athymic mice at 30 min post iv injection; format: ADME, organism-based; conditions: 0.5 h; how it was run: as §1
[4] = test system: Mus musculus; assay: In vivo biodistribution of compound in blood of MCF-7 transfected with IL-1alpha implanted athymic mice at 30 min post iv injection; format: ADME, organism-based; conditions: 0.5 h; how it was run: as §1
[5] = test system: Mus musculus; assay: In vivo biodistribution of compound in heart of MDA-MB-435 implanted athymic mice at 30 min post iv injection; format: ADME, organism-based; conditions: 0.5 h; how it was run: as §1
[6] = In vivo biodistribution ratio in tumor to that of blood (T/B ratio) in MCF-7 transfected with IL-1alpha implanted athymic mice; format: ADME, organism-based; conditions: mouse; how it was run: as §1
[7] = test system: Mus musculus; assay: In vivo biodistribution of compound in bone of MDA-MB-435 implanted athymic mice at 30 min post iv injection; format: ADME, organism-based, Bone element; conditions: 0.5 h; how it was run: as §1
[8] = test system: Mus musculus; assay: In vivo biodistribution of compound in lungs of MCF-7 transfected with IL-1alpha implanted athymic mice at 30 min post iv injection; format: ADME, organism-based, Lung; conditions: 0.5 h; how it was run: as §1
[9] = test system: Mus musculus; assay: In vivo biodistribution of compound in liver of MDA-MB-435 implanted athymic mice at 30 min post iv injection; format: ADME, organism-based; conditions: 0.5 h; how it was run: as §1
[10] = test system: Mus musculus; assay: In vivo biodistribution of compound in spleen of MCF-7 transfected with IL-1alpha implanted athymic mice at 30 min post iv injection; format: ADME, organism-based; conditions: 0.5 h; how it was run: as §1
[11] = test system: Mus musculus; assay: In vivo biodistribution of compound in kidney of MCF-7 transfected with IL-1alpha implanted athymic mice at 30 min post iv injection; format: ADME, organism-based; conditions: 0.5 h; how it was run: as §1
[12] = test system: Mus musculus; assay: In vivo biodistribution of compound in muscle of MCF-7 transfected with IL-1alpha implanted athymic mice at 30 min post iv injection; format: ADME, organism-based, Muscle tissue; conditions: 0.5 h; how it was run: as §1
[13] = test system: Mus musculus; assay: In vivo biodistribution of compound in tumor of MDA-MB-435 implanted athymic mice at 30 min post iv injection; format: ADME, organism-based; conditions: 0.5 h; how it was run: as §1
[14] = test system: Mus musculus; assay: In vivo biodistribution of compound in brain of MDA-MB-435 implanted athymic mice at 30 min post iv injection; format: ADME, organism-based; conditions: 0.5 h; how it was run: as §1
[15] = test system: Mus musculus; assay: In vivo biodistribution of compound in bone of MCF-7 transfected with IL-1alpha implanted athymic mice at 30 min post iv injection; format: ADME, organism-based, Bone element; conditions: 0.5 h; how it was run: as §1
[16] = test system: Mus musculus; assay: In vivo biodistribution ratio in tumor to that of muscle (T/M ratio) in MCF-7 transfected with IL-1alpha implanted athymic mice; format: ADME, organism-based, Muscle tissue; how it was run: as §1
[17] = In vivo biodistribution ratio in tumor to that of blood (T/B ratio) in MDA-MB-435 implanted athymic mice; format: functional
How it was run: (§2)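 Athymic mice 8 weeks after MDA-MB-435 xenograft implantation received a subpharmacologic iv tail-vein dose of the 11C-labelled tracer under conscious restraint. They were killed by decapitation under halothane at 30 min post injection. Tissues were excised and weighed, and decay-corrected radioactivity was gamma-counted as % id/g. The ratio is tumor %id/g over muscle or blood %id/g, given as mean ± SD of n=3 mice.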

[18] = test system: Mus musculus; assay: In vivo biodistribution of compound in blood of MDA-MB-435 implanted athymic mice at 30 min post iv injection; format: ADME, organism-based; conditions: 0.5 h; how it was run: as §1
[19] = test system: Mus musculus; assay: In vivo biodistribution of compound in tumor of MCF-7 transfected with IL-1alpha implanted athymic mice at 30 min post iv injection; format: ADME, organism-based; conditions: 0.5 h; how it was run: as §1
[20] = test system: Mus musculus; assay: In vivo biodistribution of compound in heart of MCF-7 transfected with IL-1alpha implanted athymic mice at 30 min post iv injection; format: ADME, organism-based; conditions: 0.5 h; how it was run: as §1
[21] = test system: Mus musculus; assay: In vivo biodistribution of compound in liver of MCF-7 transfected with IL-1alpha implanted athymic mice at 30 min post iv injection; format: ADME, organism-based; conditions: 0.5 h; how it was run: as §1
[22] = test system: Mus musculus; assay: In vivo biodistribution of compound in brain of MCF-7 transfected with IL-1alpha implanted athymic mice at 30 min post iv injection; format: ADME, organism-based; conditions: 0.5 h; how it was run: as §1
[23] = test system: Mus musculus; assay: In vivo biodistribution of compound in kidneys of MDA-MB-435 implanted athymic mice at 30 min post iv injection; format: ADME, organism-based, Kidney; conditions: 0.5 h; how it was run: as §1
[24] = test system: Mus musculus; assay: In vivo biodistribution of compound in small intestine of MDA-MB-435 implanted athymic mice at 30 min post iv injection; format: ADME, organism-based; conditions: 0.5 h; how it was run: as §1
[25] = In vivo biodistribution ratio in tumor to that of muscle (T/M ratio) in MDA-MB-435 implanted athymic mice; format: functional, Muscle tissue; how it was run: as §2
[26] = test system: Mus musculus; assay: In vivo biodistribution of compound in small intestine of MCF-7 transfected with IL-1alpha implanted athymic mice at 30 min post iv injection; format: ADME, organism-based; conditions: 0.5 h; how it was run: as §1

[11CH3]Oc1ccc(NS(=O)(=O)c2c(F)c(F)c(F)c(F)c2F)cc1F
Injected dose/g [1]: 9.2%
Injected dose/g [2]: 1.99%
Injected dose/g [3]: 2.95%
Injected dose/g [4]: 1.68%
Injected dose/g [5]: 8.54%
Kp [6]: 0.94
Injected dose/g [7]: 1.75%
Injected dose/g [8]: 4.95%
Injected dose/g [9]: 14.92%
Injected dose/g [10]: 2.01%
Injected dose/g [11]: 3.34%
Injected dose/g [12]: 1.7%
Injected dose/g [13]: 1.92%
Injected dose/g [14]: 1.03%
Injected dose/g [15]: 1.31%
Ratio [16]: 0.89
Ratio [17]: 5.63
Injected dose/g [18]: 0.35%
Injected dose/g [19]: 1.51%
Injected dose/g [20]: 1.75%
Injected dose/g [21]: 6.79%
Injected dose/g [22]: 1.53%
Injected dose/g [23]: 17.62%
Injected dose/g [24]: 6.19%
Ratio [25]: 1.01
Injected dose/g [26]: 5.16%
